Measured values published in ChEMBL document CHEMBL4138218, “Potent aromatase inhibitors and molecular mechanism of inhibitory action” (Eur J Med Chem, 2018).

Target: T1, Aromatase (Homo sapiens, UniProt P11511)
T1 sequence (P11511 whole entry): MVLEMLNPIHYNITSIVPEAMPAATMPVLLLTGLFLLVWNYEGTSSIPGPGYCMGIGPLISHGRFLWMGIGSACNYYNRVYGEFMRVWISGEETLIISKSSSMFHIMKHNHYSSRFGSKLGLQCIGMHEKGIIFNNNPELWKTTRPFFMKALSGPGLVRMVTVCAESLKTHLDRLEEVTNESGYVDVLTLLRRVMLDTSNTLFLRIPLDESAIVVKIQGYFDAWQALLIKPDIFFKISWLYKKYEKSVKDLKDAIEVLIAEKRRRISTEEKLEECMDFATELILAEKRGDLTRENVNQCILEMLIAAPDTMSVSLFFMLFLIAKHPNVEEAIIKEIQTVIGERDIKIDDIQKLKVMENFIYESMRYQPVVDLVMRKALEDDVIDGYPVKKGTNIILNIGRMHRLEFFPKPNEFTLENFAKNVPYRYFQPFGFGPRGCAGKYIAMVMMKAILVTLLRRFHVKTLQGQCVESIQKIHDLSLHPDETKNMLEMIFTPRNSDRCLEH
Assay: Inhibition of human aromatase using androstenedione as substrate and NADPH preincubated for 24 hrs followed by substrate addition measured after 24 hrs by ELISA
Conditions: not given
Procedure, shortened: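 Enzyme was a microsomal pellet from human placenta: tissue homogenized in TES buffer (20 mM TES, 1 mM EDTA, 0.15 M KCl, 0.1 mM PMSF, pH 7.4), spun at 10,000 g for 25 min then 100,000 g for 75 min at 4 °C, resuspended with 0.25 M sucrose, stored at −80 °C. Androstenedione substrate with NADPH; estrone quantified by ELISA against a standard curve. Triplicates, mean IC50.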

Question: How did the IC50 turn out when `Clc1ccc(-c2[nH]c3cc(Cl)ccc3c2Cn2ccnc2)cc1` was run?
Answer: Its IC50 is 0.261 µM.

Question: How did the IC50 turn out when `COc1ccc2c(Cn3ccnc3)c(-c3ccc(F)cc3)[nH]c2c1` was run?
Answer: The IC50 was 0.109 µM.

Question: How did the IC50 turn out when `Fc1ccc(-c2[nH]c3cc4c(cc3c2Cn2ccnc2)OCO4)cc1` was run?
Answer: The IC50 was 0.211 µM.

Question: For `COc1ccc2c(Cn3cncn3)c(-c3ccc(F)cc3)[nH]c2c1`, which IC50 is on record?
Answer: Its IC50 is 0.238 µM.

Question: `Fc1ccc(-c2[nH]c3cc(Cl)ccc3c2Cn2cncn2)cc1` was tested. Which IC50 did it give?
Answer: The IC50 was 0.0969 µM.

Question: `COc1ccc2c(Cn3ccnc3)c(-c3ccc(Cl)cc3)[nH]c2c1` was tested. Which IC50 did it give?
Answer: Its IC50 is 1.06 µM.

Question: Which IC50 does the source give for `COc1ccc(-c2[nH]c3cc(F)ccc3c2Cn2cncn2)cc1` here?
Answer: Its IC50 is 0.0141 µM.

Question: With `Fc1ccc(-c2[nH]c3cc4c(cc3c2Cn2cncn2)OCO4)cc1` as the molecule, how does the IC50 read?
Answer: Its IC50 is 0.0583 µM.

Question: How did the IC50 turn out when `COc1ccc(-c2[nH]c3cc(Cl)ccc3c2Cn2ccnc2)cc1` was run?
Answer: The IC50 was 0.277 µM.

Question: How did the IC50 turn out when `Fc1ccc2c(Cn3cncn3)c(-c3ccc(Cl)cc3)[nH]c2c1` was run?
Answer: The IC50 was 0.217 µM.

Question: How did the IC50 turn out when `Fc1ccc(-c2[nH]c3cc(Cl)ccc3c2Cn2ccnc2)cc1` was run?
Answer: Its IC50 is 0.0323 µM.

Question: With `Clc1ccc(-c2[nH]c3cc4c(cc3c2Cn2cncn2)OCO4)cc1` as the molecule, how does the IC50 read?
Answer: Its IC50 is 0.677 µM.

Question: How did the IC50 turn out when `Fc1ccc(-c2[nH]c3cc(F)ccc3c2Cn2ccnc2)cc1` was run?
Answer: The IC50 was 0.0512 µM.

Question: With `Clc1ccc(-c2[nH]c3cc(Cl)ccc3c2Cn2cncn2)cc1` as the molecule, how does the IC50 read?
Answer: Its IC50 is 0.208 µM.

Question: With `COc1ccc(-c2[nH]c3cc(F)ccc3c2Cn2ccnc2)cc1` as the molecule, how does the IC50 read?
Answer: Its IC50 is 0.0361 µM.

Question: With `Fc1ccc2c(Cn3ccnc3)c(-c3ccc(Cl)cc3)[nH]c2c1` as the molecule, how does the IC50 read?
Answer: The IC50 was 0.0829 µM.

Question: With `COc1ccc2c(Cn3cncn3)c(-c3ccc(Cl)cc3)[nH]c2c1` as the molecule, how does the IC50 read?
Answer: The IC50 was 7.77 µM.

Question: With `Clc1ccc(-c2[nH]c3cc4c(cc3c2Cn2ccnc2)OCO4)cc1` as the molecule, how does the IC50 read?
Answer: Its IC50 is 2.64 µM.

Question: With `Fc1ccc(-c2[nH]c3cc(F)ccc3c2Cn2cncn2)cc1` as the molecule, how does the IC50 read?
Answer: Its IC50 is 0.0544 µM.

Question: `COc1ccc(-c2[nH]c3cc(Cl)ccc3c2Cn2cncn2)cc1` was tested. Which IC50 did it give?
Answer: Its IC50 is 0.196 µM.

Test system: MCF7
Assay: Cytotoxicity against human MCF7 cells after 48 hrs by MTT assay
Type: cell-based
Conditions: MCF7, 48 h
Procedure, shortened: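 MCF-7 cells in DMEM with 10% FBS and 1% penicillin-streptomycin at 37 °C, 5% CO2. Seeded at 4,000 cells/well and left overnight, then exposed to a range of concentrations for 48 h. Medium replaced with fresh medium containing MTT (5 mg/ml) for 4 h, formazan dissolved in DMSO, absorbance read at 490 nm. IC50 computed from the curves.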

Question: For `Clc1ccc(-c2[nH]c3cc(Cl)ccc3c2Cn2ccnc2)cc1`, which IC50 is on record?
Answer: The IC50 was over 1000 µM.

Question: For `COc1ccc2c(Cn3ccnc3)c(-c3ccc(F)cc3)[nH]c2c1`, which IC50 is on record?
Answer: The IC50 was over 1000 µM.

Question: For `N#Cc1ccc(C(c2ccc(C#N)cc2)n2cncn2)cc1` [LETROZOLE], which IC50 is on record?
Answer: The IC50 was 4.73 µM.

Question: Which IC50 does the source give for `Fc1ccc(-c2[nH]c3cc4c(cc3c2Cn2ccnc2)OCO4)cc1` here?
Answer: Its IC50 is over 1000 µM.

Question: With `COc1ccc2c(Cn3cncn3)c(-c3ccc(F)cc3)[nH]c2c1` as the molecule, how does the IC50 read?
Answer: The IC50 was 12.2 µM.

Question: For `Fc1ccc(-c2[nH]c3cc(Cl)ccc3c2Cn2cncn2)cc1`, which IC50 is on record?
Answer: Its IC50 is 625 µM.

Question: `COc1ccc2c(Cn3ccnc3)c(-c3ccc(Cl)cc3)[nH]c2c1` was tested. Which IC50 did it give?
Answer: The IC50 was over 1000 µM.

Question: How did the IC50 turn out when `COc1ccc(-c2[nH]c3cc(F)ccc3c2Cn2cncn2)cc1` was run?
Answer: Its IC50 is 325 µM.

Question: `Fc1ccc(-c2[nH]c3cc4c(cc3c2Cn2cncn2)OCO4)cc1` was tested. Which IC50 did it give?
Answer: Its IC50 is 334 µM.

Question: Which IC50 does the source give for `COc1ccc(-c2[nH]c3cc(Cl)ccc3c2Cn2ccnc2)cc1` here?
Answer: The IC50 was over 1000 µM.

Question: How did the IC50 turn out when `Fc1ccc2c(Cn3cncn3)c(-c3ccc(Cl)cc3)[nH]c2c1` was run?
Answer: Its IC50 is over 1000 µM.

Question: `Fc1ccc(-c2[nH]c3cc(Cl)ccc3c2Cn2ccnc2)cc1` was tested. Which IC50 did it give?
Answer: The IC50 was 41.5 µM.

Question: Which IC50 does the source give for `Clc1ccc(-c2[nH]c3cc4c(cc3c2Cn2cncn2)OCO4)cc1` here?
Answer: Its IC50 is 354 µM.

Question: For `Fc1ccc(-c2[nH]c3cc(F)ccc3c2Cn2ccnc2)cc1`, which IC50 is on record?
Answer: Its IC50 is 83.2 µM.

Question: How did the IC50 turn out when `Clc1ccc(-c2[nH]c3cc(Cl)ccc3c2Cn2cncn2)cc1` was run?
Answer: The IC50 was 382 µM.

Question: How did the IC50 turn out when `COc1ccc(-c2[nH]c3cc(F)ccc3c2Cn2ccnc2)cc1` was run?
Answer: The IC50 was over 1000 µM.

Question: `Fc1ccc2c(Cn3ccnc3)c(-c3ccc(Cl)cc3)[nH]c2c1` was tested. Which IC50 did it give?
Answer: Its IC50 is 45 µM.

Question: With `COc1ccc2c(Cn3cncn3)c(-c3ccc(Cl)cc3)[nH]c2c1` as the molecule, how does the IC50 read?
Answer: The IC50 was 612 µM.

Question: For `Clc1ccc(-c2[nH]c3cc4c(cc3c2Cn2ccnc2)OCO4)cc1`, which IC50 is on record?
Answer: Its IC50 is over 1000 µM.

Question: How did the IC50 turn out when `Fc1ccc(-c2[nH]c3cc(F)ccc3c2Cn2cncn2)cc1` was run?
Answer: The IC50 was over 1000 µM.

Question: With `COc1ccc(-c2[nH]c3cc(Cl)ccc3c2Cn2cncn2)cc1` as the molecule, how does the IC50 read?
Answer: Its IC50 is 14.4 µM.
